Residue numbers refer to the chain shown, from its start. The source made the active and inactive calls. The rule behind the calls is not given here.
Key:
[1] = Oral bioavailability in rat at 3 mg/kg; assay type: ADME, organism-based; details: in vivo
Method in brief: (§1)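 Rats (n = 2) dosed orally at 3 mg/kg and IV at 1 mg/kg. Interanimal variability under 20% for all values.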

[2] = target: T1, Muscarinic acetylcholine receptor M1 (Mus musculus) (UniProt P12657); assay: Agonist activity at mouse muscarinic M1 receptor expressed in CHOK1 cells assessed as potentiation of acetylcholine-induced calcium mobilization preincubated for 4 mins measured after 1 hr by FLIPR assay; assay type: functional, cell-based; details: CHO-K1
T1 sequence (whole entry): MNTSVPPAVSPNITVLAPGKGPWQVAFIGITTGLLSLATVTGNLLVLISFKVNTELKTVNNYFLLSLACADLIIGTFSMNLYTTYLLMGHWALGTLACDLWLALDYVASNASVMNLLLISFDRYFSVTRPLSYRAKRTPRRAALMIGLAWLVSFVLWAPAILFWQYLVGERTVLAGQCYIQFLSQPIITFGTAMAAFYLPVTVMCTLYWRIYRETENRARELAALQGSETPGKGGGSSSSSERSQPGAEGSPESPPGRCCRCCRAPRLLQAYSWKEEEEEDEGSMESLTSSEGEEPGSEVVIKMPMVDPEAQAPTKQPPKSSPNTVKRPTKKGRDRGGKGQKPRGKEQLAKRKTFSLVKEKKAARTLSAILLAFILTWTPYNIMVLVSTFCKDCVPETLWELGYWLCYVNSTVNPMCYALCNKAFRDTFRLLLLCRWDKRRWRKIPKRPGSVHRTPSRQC
Method in brief: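 CHO-NFAT cells (CHO-K1 background) expressing mouse M1, plated 25,000/well, grown overnight at 37 °C, 6% CO2. Cells washed in HBSS with 20 mM Hepes, 2.5 mM probenecid, 0.1% BSA, then loaded with 1 μM Fluo-4AM for 1 h at 37 °C. Compound (final 0.67% DMSO) preincubated 4 min, then stimulated 4 min with EC20 ACh. Ca2+ flux read on FLIPR384.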

[3] = target: Muscarinic acetylcholine receptor M3 (Homo sapiens) (UniProt P20309); assay: Agonist activity at human muscarinic M3 receptor expressed in CHONFAT cells assessed as increase in acetylcholine-induced calcium mobilization at 10 uM preincubated for 4 mins measured after 1 hr by FLIPR assay; assay type: functional, cell-based
Chain of Muscarinic acetylcholine receptor M3 (Homo sapiens) (P20309 whole entry, looked up): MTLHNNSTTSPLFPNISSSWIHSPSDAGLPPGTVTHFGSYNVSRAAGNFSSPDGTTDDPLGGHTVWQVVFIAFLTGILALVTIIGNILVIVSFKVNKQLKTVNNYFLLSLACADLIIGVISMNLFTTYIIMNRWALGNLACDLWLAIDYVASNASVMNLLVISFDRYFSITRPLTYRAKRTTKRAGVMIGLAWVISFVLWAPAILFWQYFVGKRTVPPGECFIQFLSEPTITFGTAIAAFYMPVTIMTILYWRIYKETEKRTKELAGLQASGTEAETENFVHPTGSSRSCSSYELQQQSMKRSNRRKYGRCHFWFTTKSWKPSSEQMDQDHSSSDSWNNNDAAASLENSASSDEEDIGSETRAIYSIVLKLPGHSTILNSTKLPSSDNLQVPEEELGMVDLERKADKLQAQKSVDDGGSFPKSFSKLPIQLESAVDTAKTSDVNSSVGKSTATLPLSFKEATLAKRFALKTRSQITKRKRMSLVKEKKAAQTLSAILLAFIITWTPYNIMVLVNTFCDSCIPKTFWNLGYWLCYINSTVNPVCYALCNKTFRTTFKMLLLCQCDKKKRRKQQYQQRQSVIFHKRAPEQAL
Method in brief: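 CHO-NFAT cells expressing the named muscarinic receptor (human M1–M4; rhesus, dog or rat M1 in CHO-K1) were plated at 25,000 cells/well and grown overnight at 37 °C, 6% CO2. Cells were loaded with 1 μM Fluo-4AM for 1 h, washed, and preincubated 4 min with serially diluted compound (final DMSO 0.67%). They were then stimulated 4 min with an EC20 of ACh, and Ca2+ flux was read by FLIPR384.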

[4] = Half life in rat at 3 mg/kg, po and 1 mg/kg, iv; assay type: ADME, organism-based; details: in vivo; method in brief: as §1
[5] = target: T2, Muscarinic acetylcholine receptor M1 (Homo sapiens) (UniProt P11229); assay: Positive allosteric modulation of human muscarinic M1 receptor expressed in CHONFAT cells assessed as potentiation of acetylcholine-induced calcium mobilization at 0.1 uM preincubated for 4 mins measured after 1 hr by FLIPR assay relative to control; assay type: functional, cell-based
T2 sequence (whole entry): T1 sequence (whole entry) with V5A, S254T, K320R, G337A, V413I
Method in brief: (§2)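 CHO-NFAT cells expressing human M1, 25,000 cells/well, grown overnight at 37 °C, 6% CO2. Washed in HBSS with 20 mM Hepes, 2.5 mM probenecid, 0.1% BSA, then loaded with 1 μM Fluo-4AM for 1 h at 37 °C. Compound preincubated 4 min (final DMSO 0.67%), then serially diluted ACh added for 4 min. Ca2+ flux read by FLIPR384; fold leftward shift of the ACh dose-response curve.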

Mus musculus [6] = assay: Antiamnesic activity against scopolamine-induced dementia in ip dosed B6SJL mouse assessed as increase in freezing behavior at 3 uM plasma concentration; assay type: functional, organism-based
[7] = Metabolic stability in monkey NADPH-fortified hepatic microsomes assessed as oxidative metabolism; assay type: ADME, Macaca mulatta, Liver; details: rhesus monkey
Method in brief: (§3)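 Compound incubated with NADPH-fortified hepatic microsomes from rat, dog, monkey or human. Oxidative metabolism monitored.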

Mus musculus [8] = assay: Antiamnesic activity against scopolamine-induced dementia in B6SJL mouse assessed as increase in freezing behavior at 30 mg/kg, ip after 24 hrs; assay type: functional, organism-based; set-up: dose 30 mg/kg
Method in brief: (§4)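 Male B6SJL mice, 10 weeks old and naive (n = 12–16/group), were given compound IP in 5% beta-cyclodextrin and/or scopolamine 0.3 mg/kg in 0.9% saline 30 min before training. Training was 2 tone (3 kHz, 85 dB, 30 s)–footshock (0.5 mA, 1 s) pairings 2 min apart. Freezing in the same chamber was video-scored 24 h later.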

Mus musculus [9] = assay: Antiamnesic activity against scopolamine-induced dementia in B6SJL mouse assessed as increase in freezing behavior at 10 mg/kg, ip after 24 hrs; assay type: functional, organism-based; set-up: dose 10 mg/kg; method in brief: as §4
Cerebrospinal fluid = assay: Drug level in Sprague-Dawley rat cerebrospinal fluid at 10 mg/kg, po; assay type: ADME, organism-based; set-up: dose 10 mg/kg, route oral; details: in vivo, read-out: Drug uptake
Method in brief: (§5)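 Rats dosed orally at 10 mpk. Plasma, brain and CSF sampled at 2 h and concentrations determined by bioanalysis.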

[10] = Ratio of drug level in brain to plasma of Sprague-Dawley rat at 10 mg/kg, po; assay type: ADME, organism-based; set-up: dose 10 mg/kg, route oral; details: read-out: BPR; method in brief: as §5
[11] = Ratio of drug level in cerebrospinal fluid to fraction unbound level in plasma of Sprague-Dawley rat at 10 mg/kg, po; assay type: ADME, organism-based; set-up: dose 10 mg/kg, route oral; details: in vivo
[12] = Metabolic stability in human NADPH-fortified hepatic microsomes assessed as oxidative metabolism; assay type: ADME, Liver; method in brief: as §3
[13] = Metabolic stability in rat NADPH-fortified hepatic microsomes assessed as oxidative metabolism; assay type: ADME, Liver; method in brief: as §3
[14] = Oral bioavailability in rhesus monkey; assay type: ADME, organism-based, Macaca mulatta; details: in vivo
[15] = target: T2, Muscarinic acetylcholine receptor M1 (Homo sapiens); assay: Positive allosteric modulation of human muscarinic M1 receptor expressed in CHONFAT cells assessed as potentiation of acetylcholine-induced calcium mobilization at 1 uM preincubated for 4 mins measured after 1 hr by FLIPR assay relative to control; assay type: functional, cell-based; method in brief: as §2

With N#CC1(c2ccccn2)CCN(Cc2cc(C(=O)O)c(=O)n3ccccc23)CC1 [MSD-M1PAM] the bioavailability [1] was 68%, the IP [2] was 69 nM and the Activity [3] was “inactive”. The half-life [4] was 1.7 h, the fold change (FC) [5] was 3 and the Activity (Mus musculus [6]) was “Active”. For the same molecule, the Stability [7] was “Stable”, the Activity (Mus musculus [8]) was “Active” and the Activity (Mus musculus [9]) was “Active”. The concentration (Cerebrospinal fluid) was 135 nM, the Kp [10] was 0.23 and the Ratio [11] was 0.3. For the same molecule, the Stability [12] was “Stable”, the Stability [13] was “Stable” and the bioavailability [14] was 55%. It also gave a fold change (FC) [15] of 146.

From ChEMBL document CHEMBL1799933, “Discovery of a selective allosteric M1 receptor modulator with suitable development properties based on a quinolizidinone carboxylic acid scaffold” (J Med Chem, 2011)
